Key:
[1] = target: cAMP-dependent protein kinase (PKA) (Homo sapiens, UniProt P22694+P17612+P22612); assay: Inhibition of PKA; format: protein assay
In short: (§1)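 Each kinase's activity was measured by a method given in the Supporting Information. IC50 values are means of at least three independent experiments, with SEM never above 15%.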

[2] = target: Tyrosine-protein kinase Lyn (Rattus norvegicus, UniProt Q07014); assay: Inhibition of rat spleen Lyn; format: tissue-based; in short: as §1
[3] = target: Proto-oncogene tyrosine-protein kinase receptor Ret (Homo sapiens, UniProt P07949); assay: Inhibition of RET; in short: as §1
[4] = target: Dual specificity tyrosine-phosphorylation-regulated kinase 1A (Homo sapiens, UniProt Q13627); assay: Inhibition of human recombinant DYRK1a; in short: as §1
[5] = target: Glycogen synthase kinase-3 beta (Homo sapiens, UniProt P49841); assay: Inhibition of human recombinant GSK3-beta; in short: as §1
FEPD = assay: Antiproliferative activity against FEPD by MTT assay; format: functional, Homo sapiens
In short: (§2)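 MTT viability in ALCL lines cultured 48 h with or without compound at 5-100 × 10^-6 M. Viability is expressed relative to DMSO-treated control cells, set at 1.0. Values are means of triplicate cultures.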

[6] = target: Tyrosine-protein kinase CSK (Rattus norvegicus, UniProt P32577); assay: Inhibition of rat spleen CSK; format: tissue-based; in short: as §1
[7] = target: T1, NPM/ALK (Nucleophosmin/ALK tyrosine kinase receptor) (Homo sapiens) (UniProt Q9UM73+P06748); assay: Antiproliferative activity against SUDHL1 expressing NPM-ALK by MTT assay; format: functional; conditions: concentration not given here; in short: as §2
[8] = target: NPM/ALK (Nucleophosmin/ALK tyrosine kinase receptor) (Homo sapiens, UniProt Q9UM73); assay: Inhibition of NPM-ALK; format: protein assay; in short: as §1
[9] = target: Tyrosine-protein kinase SYK (Rattus norvegicus, UniProt Q64725); assay: Inhibition of rat spleen SYK; format: tissue-based; in short: as §1
[10] = Inhibition of rat liver CK2; in short: as §1
[11] = Inhibition of rat liver CK1; in short: as §1
[12] = target: Tyrosine-protein kinase Fgr (Rattus norvegicus, UniProt Q6P6U0); assay: Inhibition of rat spleen FGR; format: tissue-based; in short: as §1
[13] = target: T1, NPM/ALK (Nucleophosmin/ALK tyrosine kinase receptor) (Homo sapiens); assay: Antiproliferative activity against SR786 expressing NPM-ALK by MTT assay; format: functional; conditions: concentration not given here; in short: as §2
[14] = target: T1, NPM/ALK (Nucleophosmin/ALK tyrosine kinase receptor) (Homo sapiens); assay: Antiproliferative activity against KARPAS299 expressing NPM-ALK by MTT assay; format: functional; conditions: concentration not given here; in short: as §2
[15] = target: T2, Receptor-type tyrosine-protein kinase FLT3 (Homo sapiens, UniProt P36888); assay: Inhibition of FLT3; in short: as §1
T2 sequence (P36888 whole entry): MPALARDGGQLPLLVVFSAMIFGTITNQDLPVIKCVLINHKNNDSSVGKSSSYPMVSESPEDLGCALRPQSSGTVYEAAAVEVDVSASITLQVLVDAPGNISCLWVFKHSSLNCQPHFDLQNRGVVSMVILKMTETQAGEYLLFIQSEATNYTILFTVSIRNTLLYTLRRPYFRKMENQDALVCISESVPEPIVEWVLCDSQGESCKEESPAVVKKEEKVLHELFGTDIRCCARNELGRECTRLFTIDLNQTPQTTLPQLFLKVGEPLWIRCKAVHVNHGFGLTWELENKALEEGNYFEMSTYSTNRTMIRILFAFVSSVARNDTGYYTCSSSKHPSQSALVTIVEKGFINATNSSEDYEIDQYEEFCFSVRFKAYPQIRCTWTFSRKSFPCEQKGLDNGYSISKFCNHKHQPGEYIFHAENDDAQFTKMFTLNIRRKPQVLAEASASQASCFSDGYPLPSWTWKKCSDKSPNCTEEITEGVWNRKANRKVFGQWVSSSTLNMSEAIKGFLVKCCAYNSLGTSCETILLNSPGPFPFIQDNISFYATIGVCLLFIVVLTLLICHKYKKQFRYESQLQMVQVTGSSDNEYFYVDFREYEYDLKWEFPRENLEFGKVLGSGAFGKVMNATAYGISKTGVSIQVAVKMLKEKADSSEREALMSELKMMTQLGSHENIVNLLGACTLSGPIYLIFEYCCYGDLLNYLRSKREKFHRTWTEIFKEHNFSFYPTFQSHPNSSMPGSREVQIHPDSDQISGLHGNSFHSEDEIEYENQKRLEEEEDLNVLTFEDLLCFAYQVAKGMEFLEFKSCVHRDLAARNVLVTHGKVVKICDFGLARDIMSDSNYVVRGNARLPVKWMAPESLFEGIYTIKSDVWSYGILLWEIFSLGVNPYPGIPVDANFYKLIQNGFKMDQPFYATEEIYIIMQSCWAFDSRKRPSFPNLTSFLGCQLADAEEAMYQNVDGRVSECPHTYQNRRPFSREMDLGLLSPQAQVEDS

T1 sequence (P06748 whole entry partner): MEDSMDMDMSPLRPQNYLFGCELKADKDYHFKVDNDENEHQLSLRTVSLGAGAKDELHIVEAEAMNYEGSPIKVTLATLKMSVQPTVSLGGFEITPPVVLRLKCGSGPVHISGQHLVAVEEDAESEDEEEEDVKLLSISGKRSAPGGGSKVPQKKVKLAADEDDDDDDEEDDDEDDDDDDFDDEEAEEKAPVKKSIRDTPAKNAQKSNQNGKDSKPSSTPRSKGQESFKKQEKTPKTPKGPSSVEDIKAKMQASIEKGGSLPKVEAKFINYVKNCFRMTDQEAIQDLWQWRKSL
T1 sequence (Q9UM73 19-1620 limits assumed): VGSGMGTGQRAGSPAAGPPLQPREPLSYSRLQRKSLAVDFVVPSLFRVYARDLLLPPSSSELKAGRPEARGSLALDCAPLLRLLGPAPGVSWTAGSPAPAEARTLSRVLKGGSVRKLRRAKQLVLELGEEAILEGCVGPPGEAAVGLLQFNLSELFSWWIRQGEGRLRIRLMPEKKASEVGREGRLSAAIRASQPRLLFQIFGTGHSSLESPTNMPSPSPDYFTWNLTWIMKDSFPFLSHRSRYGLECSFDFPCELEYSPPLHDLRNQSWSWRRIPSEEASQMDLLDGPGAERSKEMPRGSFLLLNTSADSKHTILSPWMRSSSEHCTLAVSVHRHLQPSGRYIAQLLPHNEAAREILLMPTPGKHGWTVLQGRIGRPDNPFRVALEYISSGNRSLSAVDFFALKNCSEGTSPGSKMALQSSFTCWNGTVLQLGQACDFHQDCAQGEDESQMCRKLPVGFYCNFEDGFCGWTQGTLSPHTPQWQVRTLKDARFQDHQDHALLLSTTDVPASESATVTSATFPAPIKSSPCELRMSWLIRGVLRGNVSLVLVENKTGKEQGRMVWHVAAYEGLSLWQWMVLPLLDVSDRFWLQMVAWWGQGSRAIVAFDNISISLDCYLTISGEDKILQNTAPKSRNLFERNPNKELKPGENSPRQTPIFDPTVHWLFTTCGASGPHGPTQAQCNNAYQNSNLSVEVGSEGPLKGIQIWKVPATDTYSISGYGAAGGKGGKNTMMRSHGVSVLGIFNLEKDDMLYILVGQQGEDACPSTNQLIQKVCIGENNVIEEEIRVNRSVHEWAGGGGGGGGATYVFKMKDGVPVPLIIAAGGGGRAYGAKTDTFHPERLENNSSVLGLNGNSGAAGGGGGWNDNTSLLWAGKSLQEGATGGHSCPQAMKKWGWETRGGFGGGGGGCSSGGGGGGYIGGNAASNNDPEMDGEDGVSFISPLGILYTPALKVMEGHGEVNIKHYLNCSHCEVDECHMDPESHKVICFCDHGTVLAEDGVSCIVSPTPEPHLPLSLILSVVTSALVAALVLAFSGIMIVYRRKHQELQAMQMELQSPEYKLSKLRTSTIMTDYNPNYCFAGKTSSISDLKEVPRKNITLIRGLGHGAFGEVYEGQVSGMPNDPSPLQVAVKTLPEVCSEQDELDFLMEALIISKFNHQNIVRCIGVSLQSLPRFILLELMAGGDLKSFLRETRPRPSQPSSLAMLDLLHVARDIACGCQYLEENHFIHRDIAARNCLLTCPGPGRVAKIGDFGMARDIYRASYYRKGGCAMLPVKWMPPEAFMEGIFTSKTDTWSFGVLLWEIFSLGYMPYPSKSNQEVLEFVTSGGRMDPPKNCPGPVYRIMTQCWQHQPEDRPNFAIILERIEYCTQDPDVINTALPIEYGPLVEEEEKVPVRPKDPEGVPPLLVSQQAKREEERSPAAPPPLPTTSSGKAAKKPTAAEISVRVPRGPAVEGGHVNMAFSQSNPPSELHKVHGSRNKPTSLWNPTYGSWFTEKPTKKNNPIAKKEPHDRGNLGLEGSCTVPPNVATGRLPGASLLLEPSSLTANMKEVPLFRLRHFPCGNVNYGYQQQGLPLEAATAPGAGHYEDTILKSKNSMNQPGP
Tyrosine-protein kinase SYK, sequence (Q64725 whole entry): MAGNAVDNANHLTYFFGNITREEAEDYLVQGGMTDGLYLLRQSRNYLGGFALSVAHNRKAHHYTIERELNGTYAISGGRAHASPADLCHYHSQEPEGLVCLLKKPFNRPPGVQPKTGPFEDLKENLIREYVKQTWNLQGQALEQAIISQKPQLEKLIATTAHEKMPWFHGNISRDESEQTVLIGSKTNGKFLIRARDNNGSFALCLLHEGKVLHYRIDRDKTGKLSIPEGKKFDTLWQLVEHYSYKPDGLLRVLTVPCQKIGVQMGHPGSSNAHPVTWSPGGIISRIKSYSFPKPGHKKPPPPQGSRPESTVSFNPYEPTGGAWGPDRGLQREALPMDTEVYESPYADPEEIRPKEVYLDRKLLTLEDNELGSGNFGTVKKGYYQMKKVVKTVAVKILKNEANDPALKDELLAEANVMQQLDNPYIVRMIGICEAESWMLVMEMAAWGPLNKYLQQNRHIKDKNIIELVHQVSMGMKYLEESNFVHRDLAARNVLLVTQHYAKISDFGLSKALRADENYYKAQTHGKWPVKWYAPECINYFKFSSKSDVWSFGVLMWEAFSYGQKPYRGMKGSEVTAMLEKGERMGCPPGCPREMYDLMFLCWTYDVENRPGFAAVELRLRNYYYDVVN
Glycogen synthase kinase-3 beta, sequence (P49841 whole entry): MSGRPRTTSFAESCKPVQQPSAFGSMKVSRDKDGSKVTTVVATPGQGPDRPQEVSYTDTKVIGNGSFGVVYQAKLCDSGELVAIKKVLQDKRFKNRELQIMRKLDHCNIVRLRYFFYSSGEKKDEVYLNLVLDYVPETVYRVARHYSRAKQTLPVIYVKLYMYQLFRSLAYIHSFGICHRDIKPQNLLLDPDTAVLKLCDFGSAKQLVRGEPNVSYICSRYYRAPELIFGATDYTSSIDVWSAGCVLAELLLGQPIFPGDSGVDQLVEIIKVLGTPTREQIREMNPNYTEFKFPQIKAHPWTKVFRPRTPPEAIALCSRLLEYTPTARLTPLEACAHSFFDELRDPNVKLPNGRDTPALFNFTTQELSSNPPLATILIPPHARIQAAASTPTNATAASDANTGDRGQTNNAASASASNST
NPM/ALK (Nucleophosmin/ALK tyrosine kinase receptor), sequence (Q9UM73 whole entry): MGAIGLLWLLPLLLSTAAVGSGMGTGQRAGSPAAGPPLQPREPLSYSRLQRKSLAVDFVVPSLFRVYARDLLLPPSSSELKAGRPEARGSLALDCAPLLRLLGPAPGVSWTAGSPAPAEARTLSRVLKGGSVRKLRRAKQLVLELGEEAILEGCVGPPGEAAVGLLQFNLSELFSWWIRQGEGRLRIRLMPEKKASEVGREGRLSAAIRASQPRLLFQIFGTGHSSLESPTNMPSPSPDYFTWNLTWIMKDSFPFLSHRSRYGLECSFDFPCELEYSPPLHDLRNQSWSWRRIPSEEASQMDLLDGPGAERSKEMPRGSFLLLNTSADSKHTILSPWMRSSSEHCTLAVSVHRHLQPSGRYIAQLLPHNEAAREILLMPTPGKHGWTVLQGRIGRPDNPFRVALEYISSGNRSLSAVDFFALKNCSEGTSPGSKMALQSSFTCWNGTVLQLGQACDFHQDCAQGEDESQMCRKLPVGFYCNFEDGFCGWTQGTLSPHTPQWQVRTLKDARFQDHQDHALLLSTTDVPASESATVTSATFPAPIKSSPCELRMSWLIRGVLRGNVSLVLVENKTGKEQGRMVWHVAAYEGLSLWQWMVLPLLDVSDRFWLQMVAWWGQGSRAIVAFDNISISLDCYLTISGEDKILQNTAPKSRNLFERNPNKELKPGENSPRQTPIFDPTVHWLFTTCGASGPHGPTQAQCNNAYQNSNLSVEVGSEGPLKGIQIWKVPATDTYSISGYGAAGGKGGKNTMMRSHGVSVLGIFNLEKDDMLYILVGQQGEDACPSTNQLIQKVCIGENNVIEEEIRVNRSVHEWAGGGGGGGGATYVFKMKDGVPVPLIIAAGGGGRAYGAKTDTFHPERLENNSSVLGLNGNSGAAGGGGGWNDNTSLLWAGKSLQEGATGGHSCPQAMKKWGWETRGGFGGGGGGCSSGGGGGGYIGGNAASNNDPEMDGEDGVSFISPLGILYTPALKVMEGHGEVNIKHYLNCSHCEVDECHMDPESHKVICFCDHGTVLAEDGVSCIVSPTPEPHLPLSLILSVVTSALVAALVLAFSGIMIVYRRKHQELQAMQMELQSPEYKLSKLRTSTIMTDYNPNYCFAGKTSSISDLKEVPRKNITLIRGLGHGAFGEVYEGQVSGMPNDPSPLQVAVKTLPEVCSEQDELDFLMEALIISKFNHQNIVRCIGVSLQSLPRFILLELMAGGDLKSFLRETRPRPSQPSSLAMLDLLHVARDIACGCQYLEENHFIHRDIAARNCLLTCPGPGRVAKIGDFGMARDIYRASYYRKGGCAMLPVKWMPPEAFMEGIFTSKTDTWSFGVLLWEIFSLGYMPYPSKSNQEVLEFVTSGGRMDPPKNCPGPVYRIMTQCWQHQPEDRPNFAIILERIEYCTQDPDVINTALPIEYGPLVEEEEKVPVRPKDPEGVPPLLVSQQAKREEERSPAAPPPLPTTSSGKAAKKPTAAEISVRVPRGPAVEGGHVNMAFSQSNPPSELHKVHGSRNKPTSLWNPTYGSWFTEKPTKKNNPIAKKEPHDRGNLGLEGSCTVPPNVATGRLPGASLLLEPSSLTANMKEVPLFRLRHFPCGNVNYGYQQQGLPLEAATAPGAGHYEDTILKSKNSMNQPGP
NPM/ALK (Nucleophosmin/ALK tyrosine kinase receptor), sequence (P06748 whole entry, further chain): as the sequence (P06748 whole entry partner) above
Tyrosine-protein kinase CSK, sequence (P32577 whole entry): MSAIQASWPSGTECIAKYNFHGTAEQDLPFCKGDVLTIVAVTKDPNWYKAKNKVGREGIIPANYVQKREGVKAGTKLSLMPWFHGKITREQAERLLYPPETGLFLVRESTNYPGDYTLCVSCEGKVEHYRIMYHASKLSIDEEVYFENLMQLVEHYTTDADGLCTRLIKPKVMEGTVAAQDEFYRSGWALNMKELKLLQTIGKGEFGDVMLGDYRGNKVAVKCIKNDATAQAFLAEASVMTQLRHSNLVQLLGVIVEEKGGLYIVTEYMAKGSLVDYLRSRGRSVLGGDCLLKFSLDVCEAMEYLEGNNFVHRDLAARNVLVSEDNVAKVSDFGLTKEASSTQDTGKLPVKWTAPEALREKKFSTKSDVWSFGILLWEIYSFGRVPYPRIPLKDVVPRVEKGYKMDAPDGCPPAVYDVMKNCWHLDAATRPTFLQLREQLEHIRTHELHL

IC50 [1]: 3.5 µM
IC50 [2]: 2.9 µM
IC50 [3]: > 40 µM
IC50 [4]: > 40 µM
IC50 [5]: 7.5 µM
IC50 [6]: > 40 µM
inhibition [7]: 85%
IC50 [8]: > 40 µM
IC50 [9]: 4.3 µM
IC50 [10]: 0.04 µM
Ki [10]: 0.02 µM
IC50 [11]: 13 µM
IC50 [12]: 9.4 µM
inhibition [13]: 40%
inhibition [14]: 60%
IC50 [15]: > 40 µM
Compound: O=c1oc2c(O)c(O)cc3c(=O)oc4c(O)c(O)cc1c4c23 [ELLAGIC ACID]
Inhibition (FEPD): 70%

— ChEMBL document CHEMBL1146093, “Identification of ellagic acid as potent inhibitor of protein kinase CK2: a successful example of a virtual screening application” (J Med Chem, 2006)
